The source made the active and inactive calls. The calls are words filed in the database; no cut-off is given here.
Columns and labels:
Type in all cases: functional, cell-based
DLD-1 = test: Cytotoxicity against human DLD1 cells after 24 hrs by fluorometric microculture assay
Method in brief: (§1)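 DLD1 grown in RPMI 1640 with 10% FBS; HeLa in IMDM with 5% FBS; both at 37 °C, 5% CO2. Cells (6 × 10^3 per well) exposed to a range of compound concentrations for 24 h at 37 °C. Medium then removed and viability read by FMCA on a fluorescence plate reader as percent of control-well fluorescence. IC50 derived; triplicate experiments.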

HeLa = test: Cytotoxicity against human HeLa cells after 24 hrs by fluorometric microculture assay; method in brief: as §1
HT-29 = test: Cytotoxicity against human HT29 cells after 24 hrs by fluorometric microculture assay; conditions: HT-29, 24 h
HCT-116 = test: Cytotoxicity against human HCT116 cells after 24 hrs by fluorometric microculture assay; conditions: HCT-116, 24 h

Structure (SMILES) | Activity (DLD-1) | IC50 (HeLa) | IC50 (HT-29) | IC50 (HCT-116)
C/C=C(/C)C(=O)O[C@H]1CC(C)(C)C[C@H]2C3=CC[C@@H]4[C@@]5(C)CC[C@H](O[C@@H]6O[C@H](C(=O)O)[C@@H](O)[C@H](O[C@@H]7O[C@H](CO)[C@H](O[C@@H]8O[C@@H](C)[C@H](O)[C@@H](O)[C@H]8O)[C@H](O)[C@H]7O)[C@H]6O[C@@H]6O[C@H](CO)[C@@H](O)[C@H](O)[C@H]6O)C(C)(C)[C@@H]5CC[C@@]4(C)[C@]3(C)CC[C@@]12CO | Active | 3.8 µM |  | 
C/C=C(/C)C(=O)O[C@H]1CC(C)(C)C[C@H]2C3=CC[C@@H]4[C@@]5(C)CC[C@H](O[C@@H]6O[C@H](C(=O)O)[C@@H](O)[C@H](O[C@@H]7O[C@H](CO)[C@H](O[C@@H]8O[C@@H](C)[C@H](O)[C@@H](O)[C@H]8O)[C@H](O)[C@H]7O)[C@H]6O[C@@H]6O[C@H](CO)[C@@H](O)[C@H](O)[C@H]6O)C(C)(C)[C@@H]5CC[C@@]4(C)[C@]3(C)[C@@H](O)[C@@H](O)[C@@]12CO | Active | 5.5 µM |  | 
C/C=C(/C)C(=O)O[C@H]1[C@H](O)C(C)(C)C[C@H]2C3=CC[C@@H]4[C@@]5(C)CC[C@H](O[C@@H]6O[C@H](C(=O)O)[C@@H](O)[C@H](O)[C@H]6O[C@@H]6O[C@@H](C)[C@H](O)[C@@H](O)[C@H]6O)C(C)(C)[C@@H]5CC[C@@]4(C)[C@]3(C)[C@@H](O)[C@@H](O)[C@]21COC(C)=O |  |  | > 40 µg/mL | > 40 µg/mL
C/C=C(/C)C(=O)O[C@H]1[C@H](O)C(C)(C)C[C@H]2C3=CC[C@@H]4[C@@]5(C)CC[C@H](O[C@@H]6O[C@H](C(=O)O)[C@@H](O)[C@H](O)[C@H]6O[C@@H]6O[C@@H](C)[C@H](O)[C@@H](O)[C@H]6O)C(C)(C)[C@@H]5CC[C@@]4(C)[C@]3(C)[C@@H](O)[C@@H](O)[C@]21CO |  |  | > 40 µg/mL | > 40 µg/mL
C/C=C(/C)C(=O)O[C@H]1[C@H](OC(C)=O)C(C)(C)C[C@H]2C3=CC[C@@H]4[C@@]5(C)CC[C@H](O[C@@H]6O[C@H](C(=O)O)[C@@H](O)[C@H](O)[C@H]6O[C@@H]6O[C@@H](C)[C@H](O)[C@@H](O)[C@H]6O)C(C)(C)[C@@H]5CC[C@@]4(C)[C@]3(C)[C@@H](O)[C@@H](O)[C@]21CO |  |  | > 40 µg/mL | > 40 µg/mL
